From ChEMBL document CHEMBL3120111, “Bilirubin and related tetrapyrroles inhibit food-borne mutagenesis: a mechanism for antigenotoxic action against a model epoxide” (J Nat Prod, 2013)
Active and inactive are the calls of the source. The calls are words filed in the database; no cut-off is given here.

How the values were obtained:
Salmonella typhimurium [1] = test: Mutagenic activity in Salmonella typhimurium TA98 mutagenesis preincubated at 0.5 umol/plate for 25 mins by Ames test in presence of S9 liver homogenate relative to aflatoxin B1; type: toxicity, organism-based, Liver S9 fraction; settings: salmonella enterica subsp. enterica serovar typhimurium
Salmonella typhimurium [2] = test: Antimutagenic activity against PhIP-induced Salmonella typhimurium TA98 mutagenesis preincubated at 0.5 umol/plate for 25 mins by Ames test in presence of S9 liver homogenate relative to control; type: functional, organism-based; settings: Salmonella enterica subsp. enterica serovar Typhimurium, Liver S9 fraction
In short: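 IP0.5 is the percent inhibition of PhIP-positive-control revertants (0.1×10^-7 mol/plate PhIP, TA98, with S9) at 0.5 µmol/plate tetrapyrrole. It was derived from dose-response data in the 25 min preincubation plate assay, with 48 h incubation at 37 °C. Three positive-control plates and six solvent-control plates per test.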

Salmonella typhimurium [3] = test: Antimutagenic activity against PhIP-induced Salmonella typhimurium TA98 mutagenesis assessed as reduction in His+ revertants after 48 hrs by microscopy in presence of S9 liver homogenate; type: functional, organism-based; settings: Salmonella enterica subsp. enterica serovar Typhimurium, Liver S9 fraction
In short: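 Ames preincubation in TA98 with rat liver S9 mix (Aroclor 1254-induced, with NADP and glucose-6-phosphate). PhIP was 0.1×10^-7 mol/plate in DMSO; tetrapyrroles were in DMSO at 0.01–2 µmol/plate (bilirubin 0.01–0.75). Preincubation 25 min at 37 °C with shaking, then top agar on minimal glucose plates for 48 h at 37 °C. His+ revertants counted manually after microscopic lawn check. Triplicate plates, repeated independently.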

Salmonella typhimurium [4] = test: Antimutagenic activity against PhIP-induced Salmonella typhimurium TA98 mutagenesis preincubated at 0.01 to 10 umol/plate for 25 mins by Ames test in presence of S9 liver homogenate relative to control; type: functional, organism-based; settings: Salmonella enterica subsp. enterica serovar Typhimurium, Liver S9 fraction

Structure (SMILES) | Activity (Salmonella typhimurium [1]) | inhibition (Salmonella typhimurium [2]) | Activity (Salmonella typhimurium [3]) | Activity (Salmonella typhimurium [4])
C=CC1=C(C)/C(=C/c2[nH]c(Cc3[nH]c(/C=C4\NC(=O)C(C)=C4C=C)c(C)c3CCC(=O)NCCS(=O)(=O)O)c(CCC(=O)NCCS(=O)(=O)O)c2C)NC1=O [BILIRUBIN DITAURATE] | 268% | 64% |  | 
C=CC1=C(C)/C(=C/C2=NC(=C\c3[nH]c(/C=C4/NC(=O)C(C)=C4C=C)c(C)c3CCC(=O)OC)/C(CCC(=O)OC)=C2C)NC1=O |  | 55% | Active | Active
C=CC1=C(C)/C(=C/c2[nH]c(Cc3[nH]c(/C=C4\NC(=O)C(C)=C4C=C)c(C)c3CCC(=O)O)c(CCC(=O)O)c2C)NC1=O [BILIRUBIN] | 352% | 82% |  | 
C=CC1=C(C)/C(=C\c2[nH]c(Cc3[nH]c(/C=C4/NC(=O)C(C)=C4C=C)c(C)c3CCC(=O)OC)c(CCC(=O)OC)c2C)NC1=O |  | 68% |  | 
CC[C@H]1[C@H](Cc2[nH]c(/C=C3\N=C(C[C@@H]4NC(=O)[C@H](CC)[C@H]4C)C(C)=C3CCC(=O)O)c(CCC(=O)O)c2C)NC(=O)[C@@H]1C |  | 57% |  | Active
C=CC1=C(C)c2cc3[nH]c(cc4nc(cc5[nH]c(cc1n2)c(C)c5CCC(=O)O)C(CCC(=O)O)=C4C)c(C)c3C=C |  | 97% |  | 
C=CC1=C(C)/C(=C/C2=NC(=C\c3[nH]c(/C=C4\NC(=O)C(C)=C4C=C)c(C)c3CCC(=O)O)/C(CCC(=O)O)=C2C)NC1=O [BILIVERDIN] | 363% | 78% | Active | Active
CCC1=C(C)[C@H](CC2=N/C(=C\c3[nH]c(C[C@@H]4N=C(O)C(C)=C4CC)c(C)c3CCC(=O)O)C(CCC(=O)O)=C2C)N=C1O |  | 48% |  | Active
